Activity calls are given as the source filed them. The rule behind the calls is not given here.
Columns and labels:
Assay type in all cases: cell-based
[1] = molecular target: T1, Toll-like receptor 8 (Homo sapiens) (UniProt Q9NR97); experiment: Agonist activity at TLR8 in human PBMC assessed as induction of myeloid dendritic cell maturation by measuring HLA-DR level at 0.1 uM after 6 hrs by flow cytometry
T1 sequence (whole entry): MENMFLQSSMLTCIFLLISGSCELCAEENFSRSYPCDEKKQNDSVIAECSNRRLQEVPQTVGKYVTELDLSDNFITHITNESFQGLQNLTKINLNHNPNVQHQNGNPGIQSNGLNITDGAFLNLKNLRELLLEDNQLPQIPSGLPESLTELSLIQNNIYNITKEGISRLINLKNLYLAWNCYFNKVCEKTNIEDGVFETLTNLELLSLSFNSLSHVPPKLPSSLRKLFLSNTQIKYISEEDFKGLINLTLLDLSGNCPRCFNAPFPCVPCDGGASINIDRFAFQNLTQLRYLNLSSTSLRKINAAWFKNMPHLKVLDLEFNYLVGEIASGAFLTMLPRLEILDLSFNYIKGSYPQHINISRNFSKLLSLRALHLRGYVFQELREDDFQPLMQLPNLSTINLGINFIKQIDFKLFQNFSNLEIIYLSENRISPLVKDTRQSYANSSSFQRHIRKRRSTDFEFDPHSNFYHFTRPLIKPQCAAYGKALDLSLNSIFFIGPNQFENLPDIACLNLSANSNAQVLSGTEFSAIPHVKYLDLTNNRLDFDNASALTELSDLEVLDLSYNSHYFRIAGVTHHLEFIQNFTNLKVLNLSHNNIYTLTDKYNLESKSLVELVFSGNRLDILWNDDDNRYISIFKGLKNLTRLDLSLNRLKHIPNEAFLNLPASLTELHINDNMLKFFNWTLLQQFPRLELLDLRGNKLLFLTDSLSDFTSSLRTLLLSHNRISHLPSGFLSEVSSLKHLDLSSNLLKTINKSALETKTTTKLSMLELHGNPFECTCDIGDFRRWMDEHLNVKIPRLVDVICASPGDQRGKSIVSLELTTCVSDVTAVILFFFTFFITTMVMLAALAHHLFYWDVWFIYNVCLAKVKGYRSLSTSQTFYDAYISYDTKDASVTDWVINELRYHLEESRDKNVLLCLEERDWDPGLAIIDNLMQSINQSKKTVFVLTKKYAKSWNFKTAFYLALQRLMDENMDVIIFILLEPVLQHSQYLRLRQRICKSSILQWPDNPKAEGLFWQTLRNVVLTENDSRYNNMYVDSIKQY
Method in brief: (§1)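 hPBMCs stimulated 6 h at a single 0.1 μM dose; HLA-DR, MHC-I, CD80 and CD86 on mDCs and pDCs measured by flow cytometry, expressed as fold change versus unstimulated cells. Mean ± SD of three independent experiments in three different donors.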

[2] = molecular target: T2, Toll-like receptor 7 (Homo sapiens) (UniProt Q9NYK1); experiment: Agonist activity at TLR7 in human PBMC assessed as induction of plasmacytoid dendritic cell maturation by measuring CD80 level at 0.1 uM after 6 hrs by flow cytometry; method in brief: as §1
T2 sequence (whole entry): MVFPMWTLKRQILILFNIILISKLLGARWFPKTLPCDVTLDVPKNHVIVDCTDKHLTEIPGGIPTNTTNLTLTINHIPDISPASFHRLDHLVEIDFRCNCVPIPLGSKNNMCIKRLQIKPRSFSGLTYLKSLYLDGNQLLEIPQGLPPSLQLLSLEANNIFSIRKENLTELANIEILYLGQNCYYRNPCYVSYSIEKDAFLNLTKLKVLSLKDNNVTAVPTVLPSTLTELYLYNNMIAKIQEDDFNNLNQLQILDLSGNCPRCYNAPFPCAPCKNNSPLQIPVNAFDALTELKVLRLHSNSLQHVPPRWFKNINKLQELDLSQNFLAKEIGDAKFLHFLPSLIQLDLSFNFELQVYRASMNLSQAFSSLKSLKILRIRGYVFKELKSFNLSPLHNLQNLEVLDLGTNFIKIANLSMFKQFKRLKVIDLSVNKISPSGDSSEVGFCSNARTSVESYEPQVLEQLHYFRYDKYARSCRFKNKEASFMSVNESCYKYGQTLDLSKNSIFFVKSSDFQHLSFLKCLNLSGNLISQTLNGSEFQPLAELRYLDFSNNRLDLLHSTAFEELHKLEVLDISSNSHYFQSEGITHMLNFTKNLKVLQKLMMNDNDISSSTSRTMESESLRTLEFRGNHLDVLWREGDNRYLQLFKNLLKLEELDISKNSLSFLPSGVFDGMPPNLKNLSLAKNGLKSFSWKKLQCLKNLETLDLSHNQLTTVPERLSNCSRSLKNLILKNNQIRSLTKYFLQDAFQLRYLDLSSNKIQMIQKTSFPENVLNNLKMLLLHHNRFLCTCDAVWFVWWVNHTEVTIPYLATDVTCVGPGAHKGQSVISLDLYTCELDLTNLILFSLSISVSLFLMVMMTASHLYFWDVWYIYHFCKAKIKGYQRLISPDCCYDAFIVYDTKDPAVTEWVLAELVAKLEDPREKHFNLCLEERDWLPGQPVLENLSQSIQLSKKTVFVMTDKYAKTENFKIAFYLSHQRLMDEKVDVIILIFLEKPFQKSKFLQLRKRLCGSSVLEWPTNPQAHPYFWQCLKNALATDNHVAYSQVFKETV

[3] = molecular target: T2, Toll-like receptor 7 (Homo sapiens); experiment: Agonist activity at TLR7 in human PBMC assessed as induction of plasmacytoid dendritic cell maturation by measuring HLA-DR level at 0.1 uM after 6 hrs by flow cytometry; method in brief: as §1
[4] = molecular target: Toll-like receptor 3 (Homo sapiens) (UniProt O15455); experiment: Agonist activity at human TLR3 expressed in HEK293 cells by SEAP reporter gene assay
Toll-like receptor 3 (Homo sapiens), sequence (O15455 whole entry): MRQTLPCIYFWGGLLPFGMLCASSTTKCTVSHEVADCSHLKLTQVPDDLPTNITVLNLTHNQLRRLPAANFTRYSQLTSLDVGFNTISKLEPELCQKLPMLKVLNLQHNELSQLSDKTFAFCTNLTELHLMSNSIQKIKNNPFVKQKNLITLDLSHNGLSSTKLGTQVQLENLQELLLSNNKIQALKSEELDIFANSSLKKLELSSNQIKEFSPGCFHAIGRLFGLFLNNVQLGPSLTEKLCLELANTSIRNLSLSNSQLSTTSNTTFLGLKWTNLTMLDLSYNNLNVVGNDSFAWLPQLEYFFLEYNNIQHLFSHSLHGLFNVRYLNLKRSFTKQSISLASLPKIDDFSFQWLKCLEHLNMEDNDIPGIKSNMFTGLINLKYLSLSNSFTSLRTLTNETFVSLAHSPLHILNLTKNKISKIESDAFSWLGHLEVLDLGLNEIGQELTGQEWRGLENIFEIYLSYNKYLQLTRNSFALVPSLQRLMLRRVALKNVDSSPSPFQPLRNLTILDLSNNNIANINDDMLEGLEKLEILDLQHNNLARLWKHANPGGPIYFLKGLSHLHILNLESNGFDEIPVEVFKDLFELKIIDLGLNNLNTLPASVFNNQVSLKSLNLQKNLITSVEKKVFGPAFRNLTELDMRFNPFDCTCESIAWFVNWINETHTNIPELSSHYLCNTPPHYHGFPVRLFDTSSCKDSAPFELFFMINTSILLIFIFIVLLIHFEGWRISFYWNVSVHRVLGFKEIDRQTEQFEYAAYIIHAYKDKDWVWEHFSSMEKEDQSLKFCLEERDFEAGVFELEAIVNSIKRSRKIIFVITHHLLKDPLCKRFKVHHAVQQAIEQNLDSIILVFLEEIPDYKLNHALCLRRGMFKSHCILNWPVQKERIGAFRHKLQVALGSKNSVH

[5] = molecular target: T1, Toll-like receptor 8 (Homo sapiens); experiment: Agonist activity at TLR8 in human PBMC assessed as induction of myeloid dendritic cell maturation by measuring CD86 level at 0.1 uM after 6 hrs by flow cytometry; method in brief: as §1
[6] = molecular target: T1, Toll-like receptor 8 (Homo sapiens); experiment: Agonist activity at TLR8 in human PBMC assessed as induction of myeloid dendritic cell maturation by measuring MHC-1 level at 0.1 uM after 6 hrs by flow cytometry; method in brief: as §1
[7] = molecular target: T2, Toll-like receptor 7 (Homo sapiens); experiment: Agonist activity at TLR7 in human PBMC assessed as induction of plasmacytoid dendritic cell maturation by measuring MHC-1 level at 0.1 uM after 6 hrs by flow cytometry; method in brief: as §1
[8] = molecular target: T1, Toll-like receptor 8 (Homo sapiens); experiment: Agonist activity at TLR8 in human PBMC assessed as induction of myeloid dendritic cell maturation by measuring CD80 level at 0.1 uM after 6 hrs by flow cytometry; method in brief: as §1

Activity [1]: inactive | Activity [2]: inactive | Activity [3]: inactive | Activity [4]: inactive | Activity [5]: inactive | Activity [6]: inactive | Activity [7]: inactive | Activity [8]: inactive
Structure (SMILES): Nc1nc(OCCCCO)nc2c1[nH]c(=O)n2CC1CCNCC1

Reference: ChEMBL document CHEMBL4627265, “Optimization of 8-oxoadenines with toll-like-receptor 7 and 8 activity” (Bioorg Med Chem Lett, 2020)
